# How the values were obtained:
# Plasmodium falciparum [1] = experiment: Antiplasmodial activity against chloroquine-sensitive Plasmodium falciparum 3D7 asynchronous cultures infected in human erythrocytes after 72 hrs by SYBR green1 staining based fluorescence assay; assay type: functional, organism-based; conditions: 3D7, 72 h
# Summary of the method: (§1)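 Parasites kept in human erythrocytes at 5% hematocrit in RPMI-1640 (HEPES) with 0.5% AlbuMaxII, 0.2% glucose, bicarbonate, 15 µM hypoxanthine, 37 °C CO2. Two-fold serial dilutions spanning […]; asynchronous culture at 0.8-1% parasitaemia, 1% haematocrit; 72 h, 37 °C. Lytic buffer with SYBR Green (1x final), 2 h dark, RT; Ex 485/Em 535 nm. IC50 from DNA signal versus drug-free controls; at least duplicate determinations.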
# Plasmodium falciparum [2] = experiment: Antiplasmodial activity against chloroquine-resistant Plasmodium falciparum K1 asynchronous cultures infected in human erythrocytes after 72 hrs by SYBR green1 staining based fluorescence assay; assay type: functional, organism-based; conditions: K1, 72 h; summary of the method: as §1
# [3] = Cytotoxicity against African green monkey Vero cells measured after 72 hrs by resazurin assay; assay type: cell-based; conditions: chlorocebus sabaeus
# Summary of the method: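 VERO monkey kidney cells grown in MEM with 15% FBS under 5% CO2 at 37 °C. Cells exposed to serial drug dilutions for three days. 10% resazurin then added as viability marker. Fluorescence read at excitation 530 ± 25 nm and emission 590 ± 25 nm to calculate median cytotoxic concentration (CC50). Values are the average of at least duplicate determinations.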
# [4] = Selectivity index, ratio of CC50 for African green monkey Vero cells to IC50 for chloroquine-sensitive Plasmodium falciparum 3D7 asynchronous cultures infected in human erythrocytes; assay type: toxicity, cell-based; conditions: read-out: Ratio CC50/IC50
# [5] = Selectivity index, ratio of CC50 for African green monkey Vero cells to IC50 for chloroquine-resistant Plasmodium falciparum K1 asynchronous cultures infected in human erythrocytes; assay type: toxicity, cell-based; conditions: read-out: Ratio CC50/IC50
Compound,IC50 (Plasmodium falciparum [1]) [µM],IC50 (Plasmodium falciparum [2]) [µM],CC50 at 72 h [3] [µM],selectivity ratio [4],selectivity ratio [5]
CC(=O)OC[C@H]1O[C@@H](CC(=O)/C=C2\C(=O)N(CCc3ccccc3)c3ccccc32)[C@H](OC(C)=O)[C@@H](OC(C)=O)[C@@H]1OC(C)=O,0.95,0.75,64.7,68.1,86.2
CC(=O)OC[C@H]1O[C@@H](CC(=O)/C=C2\C(=O)N(Cc3ccc(F)cc3)c3ccc(Cl)cc32)[C@H](OC(C)=O)[C@@H](OC(C)=O)[C@@H]1OC(C)=O,0.32,0.25,107,335,429
CC(=O)OC[C@H]1O[C@@H](CC(=O)/C=C2\C(=O)N(Cc3ccccc3)c3ccc(Cl)cc32)[C@H](OC(C)=O)[C@@H](OC(C)=O)[C@@H]1OC(C)=O,0.26,0.31,91.2,351,294
CC(=O)OC[C@H]1O[C@@H](CC(=O)CC2(O)C(=O)Nc3ccc(Cl)cc32)[C@H](OC(C)=O)[C@@H](OC(C)=O)[C@@H]1OC(C)=O (stereo partly drawn),> 5,> 5,,,
CC(=O)OC[C@H]1O[C@@H](CC(=O)/C=C2\C(=O)N(Cc3ccccc3)c3ccccc32)[C@H](OC(C)=O)[C@@H](OC(C)=O)[C@@H]1OC(C)=O,0.77,0.29,71.2,92.4,245
CC(=O)OC[C@H]1O[C@@H](CC(=O)CC2(O)C(=O)N(CCc3ccccc3)c3ccc(Cl)cc32)[C@H](OC(C)=O)[C@@H](OC(C)=O)[C@@H]1OC(C)=O (stereo partly drawn),> 5,> 5,,,
CCCCN1C(=O)/C(=C\C(=O)C[C@@H]2O[C@H](COC(C)=O)[C@@H](OC(C)=O)[C@H](OC(C)=O)[C@H]2OC(C)=O)c2ccccc21,2.61,1.84,126,48.1,68.2
CCCN1C(=O)C(O)(CC(=O)C[C@@H]2O[C@H](COC(C)=O)[C@@H](OC(C)=O)[C@H](OC(C)=O)[C@H]2OC(C)=O)c2cc(Cl)ccc21 (stereo partly drawn),> 5,> 5,,,
CC(=O)OC[C@H]1O[C@@H](CC(=O)CC2(O)C(=O)N(Cc3ccc(F)cc3)c3ccccc32)[C@H](OC(C)=O)[C@@H](OC(C)=O)[C@@H]1OC(C)=O (stereo partly drawn),> 5,> 5,,,
CC(=O)OC[C@H]1O[C@@H](CC(=O)CC2(O)C(=O)N(Cc3cccc(C)c3)c3ccc(Cl)cc32)[C@H](OC(C)=O)[C@@H](OC(C)=O)[C@@H]1OC(C)=O (stereo partly drawn),> 5,> 5,,,
CCCN1C(=O)/C(=C\C(=O)C[C@@H]2O[C@H](COC(C)=O)[C@@H](OC(C)=O)[C@H](OC(C)=O)[C@H]2OC(C)=O)c2ccccc21,3.59,> 5,125,34.7,< 24.9
CC(=O)OC[C@H]1O[C@@H](CC(=O)CC2(O)C(=O)N(Cc3ccc(F)cc3)c3ccc(Cl)cc32)[C@H](OC(C)=O)[C@@H](OC(C)=O)[C@@H]1OC(C)=O (stereo partly drawn),3.54,2.26,,,
CC(=O)OC[C@H]1O[C@@H](CC(=O)/C=C2\C(=O)N(Cc3ccc(Br)cc3)c3ccccc32)[C@H](OC(C)=O)[C@@H](OC(C)=O)[C@@H]1OC(C)=O,0.23,0.8,76.5,333,95.7
CC(=O)OC[C@H]1O[C@@H](CC(=O)/C=C2\C(=O)N(Cc3ccc(Br)cc3)c3ccc(Cl)cc32)[C@H](OC(C)=O)[C@@H](OC(C)=O)[C@@H]1OC(C)=O,0.24,0.15,93.3,389,622
CC(=O)OC[C@H]1O[C@@H](CC(=O)/C=C2\C(=O)N(Cc3cccc(C)c3)c3ccc(Cl)cc32)[C@H](OC(C)=O)[C@@H](OC(C)=O)[C@@H]1OC(C)=O,0.17,1.04,91,535,87.5
CCCN1C(=O)/C(=C\C(=O)C[C@@H]2O[C@H](COC(C)=O)[C@@H](OC(C)=O)[C@H](OC(C)=O)[C@H]2OC(C)=O)c2cc(Cl)ccc21,1.18,0.4,95.5,81,239
CCCCN1C(=O)C(O)(CC(=O)C[C@@H]2O[C@H](COC(C)=O)[C@@H](OC(C)=O)[C@H](OC(C)=O)[C@H]2OC(C)=O)c2cc(Cl)ccc21 (stereo partly drawn),> 5,> 5,,,

Compound,IC50 (Plasmodium falciparum [1]) [µM],IC50 (Plasmodium falciparum [2]) [µM],CC50 at 72 h [3] [µM],selectivity ratio [4],selectivity ratio [5]
CC(=O)OC[C@H]1O[C@@H](CC(=O)/C=C2\C(=O)Nc3ccc(Cl)cc32)[C@H](OC(C)=O)[C@@H](OC(C)=O)[C@@H]1OC(C)=O,2.68,2.52,122,45.5,48.4
CCCCN1C(=O)C(O)(CC(=O)C[C@@H]2O[C@H](COC(C)=O)[C@@H](OC(C)=O)[C@H](OC(C)=O)[C@H]2OC(C)=O)c2ccccc21 (stereo partly drawn),> 5,> 5,,,
CC(=O)OC[C@H]1O[C@@H](CC(=O)/C=C2\C(=O)N(CCc3ccccc3)c3ccc(Cl)cc32)[C@H](OC(C)=O)[C@@H](OC(C)=O)[C@@H]1OC(C)=O,0.11,0.94,93,845,98.9
CC(=O)OC[C@H]1O[C@@H](CC(=O)CC2(O)C(=O)N(Cc3ccc(Br)cc3)c3ccc(Cl)cc32)[C@H](OC(C)=O)[C@@H](OC(C)=O)[C@@H]1OC(C)=O (stereo partly drawn),> 5,4.81,,,
CC(=O)OC[C@H]1O[C@@H](CC(=O)CC2(O)C(=O)N(Cc3ccc(Br)cc3)c3ccccc32)[C@H](OC(C)=O)[C@@H](OC(C)=O)[C@@H]1OC(C)=O (stereo partly drawn),> 5,> 5,,,
CC(=O)OC[C@H]1O[C@@H](CC(=O)CC2(O)C(=O)N(Cc3cccc(C)c3)c3ccccc32)[C@H](OC(C)=O)[C@@H](OC(C)=O)[C@@H]1OC(C)=O (stereo partly drawn),> 5,> 5,,,
CC(=O)OC[C@H]1O[C@@H](CC(=O)CC2(O)C(=O)Nc3ccccc32)[C@H](OC(C)=O)[C@@H](OC(C)=O)[C@@H]1OC(C)=O (stereo partly drawn),> 5,> 5,,,
CCCN1C(=O)C(O)(CC(=O)C[C@@H]2O[C@H](COC(C)=O)[C@@H](OC(C)=O)[C@H](OC(C)=O)[C@H]2OC(C)=O)c2ccccc21 (stereo partly drawn),> 5,> 5,,,
CC(=O)OC[C@H]1O[C@@H](CC(=O)CC2(O)C(=O)N(CCc3ccccc3)c3ccccc32)[C@H](OC(C)=O)[C@@H](OC(C)=O)[C@@H]1OC(C)=O (stereo partly drawn),> 5,> 5,,,
CC(=O)OC[C@H]1O[C@@H](CC(=O)/C=C2\C(=O)N(Cc3ccc(F)cc3)c3ccccc32)[C@H](OC(C)=O)[C@@H](OC(C)=O)[C@@H]1OC(C)=O,0.47,1.19,119,253,100
CC(=O)OC[C@H]1O[C@@H](CC(=O)/C=C2\C(=O)Nc3ccccc32)[C@H](OC(C)=O)[C@@H](OC(C)=O)[C@@H]1OC(C)=O,4.27,> 5,127,29.8,< 25.4
CC(=O)OC[C@H]1O[C@@H](CC(=O)CC2(O)C(=O)N(Cc3ccccc3)c3ccccc32)[C@H](OC(C)=O)[C@@H](OC(C)=O)[C@@H]1OC(C)=O (stereo partly drawn),> 5,> 5,,,
CCCCN1C(=O)/C(=C\C(=O)C[C@@H]2O[C@H](COC(C)=O)[C@@H](OC(C)=O)[C@H](OC(C)=O)[C@H]2OC(C)=O)c2cc(Cl)ccc21,0.18,0.22,88.9,494,404
CC(=O)OC[C@H]1O[C@@H](CC(=O)CC2(O)C(=O)N(Cc3ccccc3)c3ccc(Cl)cc32)[C@H](OC(C)=O)[C@@H](OC(C)=O)[C@@H]1OC(C)=O (stereo partly drawn),> 5,> 5,,,
CC(=O)OC[C@H]1O[C@@H](CC(=O)/C=C2\C(=O)N(Cc3cccc(C)c3)c3ccccc32)[C@H](OC(C)=O)[C@@H](OC(C)=O)[C@@H]1OC(C)=O,0.53,0.3,72.5,137,242
CCN(CC)CCCC(C)Nc1ccnc2cc(Cl)ccc12 (stereo not drawn) [CHLOROQUINE],,,> 500,,

# Reference: ChEMBL document CHEMBL4382238, “Synthesis of isatin based N1-alkylated 3-β-C-glycoconjugated-oxopropylidene oxindoles as potent antiplasmodial agents” (Eur J Med Chem, 2019)
